The structures appear in SMILES notation. Converted amounts (≈) assume the structure as drawn. The source made the active and inactive calls. No cut-off for these calls is given here.

Data set [1] deals with T1, Cysteinyl leukotriene receptor 1 (Homo sapiens, UniProt Q9Y271).
T1 sequence (Q9Y271 whole entry): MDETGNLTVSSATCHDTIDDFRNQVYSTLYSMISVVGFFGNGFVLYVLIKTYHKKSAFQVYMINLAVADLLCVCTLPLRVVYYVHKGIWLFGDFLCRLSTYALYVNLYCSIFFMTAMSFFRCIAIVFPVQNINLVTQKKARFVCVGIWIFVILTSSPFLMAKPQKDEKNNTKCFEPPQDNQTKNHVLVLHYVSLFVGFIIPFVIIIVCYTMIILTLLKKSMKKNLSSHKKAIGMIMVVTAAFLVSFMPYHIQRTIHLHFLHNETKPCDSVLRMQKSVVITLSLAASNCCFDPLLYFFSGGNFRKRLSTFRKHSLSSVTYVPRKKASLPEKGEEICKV
Briefly: Antagonist potency at human CysLT1R expressed in African green monkey COS7 cells assessed as inhibition of LTD4-induced Ca2+ levels after 60 mins by fura-2/AM-fluorescence based spectrofluorimetry. The data set is classed as functional, cell-based. The conditions noted are these: read-out: pA2 (converted).

The target in data set [2] is T2, Nuclear receptor subfamily 1 group I member 3 (Homo sapiens, UniProt Q14994).
T2 sequence (Q14994 whole entry): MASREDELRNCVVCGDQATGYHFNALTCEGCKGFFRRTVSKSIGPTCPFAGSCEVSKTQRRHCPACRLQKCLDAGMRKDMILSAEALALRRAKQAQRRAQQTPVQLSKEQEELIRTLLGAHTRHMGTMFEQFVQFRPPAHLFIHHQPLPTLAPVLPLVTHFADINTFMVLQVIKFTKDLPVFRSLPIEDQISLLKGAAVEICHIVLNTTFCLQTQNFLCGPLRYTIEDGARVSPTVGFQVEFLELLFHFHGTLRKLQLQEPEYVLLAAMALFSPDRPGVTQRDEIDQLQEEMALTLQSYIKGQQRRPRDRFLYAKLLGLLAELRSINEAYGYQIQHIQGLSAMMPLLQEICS
Briefly: Agonist activity at human CAR LBD expressed HEK293T cells at 10 uM after 12 to 14 hrs by dual-glo luciferase reporter gene assay. The data set is classed as ADME. (In general: Reporter assays use an easily measured gene product as a stand-in for the process of interest.)

The nature of data set [3]: Aqueous solubility of the compound at 5 mg after 24 hrs by HPLC analysis. The format is physicochemical. To be noted: water.
Data set [4] is described as follows: Lipophilicity, log D of the compound at 30 uM at pH 7.4 by HPLC method. The format is physicochemical. To be noted: buffer.
Data set [5] in a line: Metabolic stability in Sprague-Dawley rat liver microsomes assessed as compound remaining at 10 uM in presence of NADPH regenerating system after 4 hrs by HPLC analysis. The conditions noted are these: read-out: Stability. The data set is classed as ADME, microsome. (In general: Microsomes from liver hold many membrane-bound enzymes, among them those of drug oxidation.)
The next data set relates to HepG2. Put plainly: Cytotoxicity against human HepG2 cells at 1 to 100 uM after 48 hrs by WST assay. The format is cell-based. The conditions noted are these: hepg2, 48 h.
In data set [6] the target is T3, Peroxisome proliferator-activated receptor gamma (Mus musculus, UniProt P37238).
T3 sequence (P37238 whole entry): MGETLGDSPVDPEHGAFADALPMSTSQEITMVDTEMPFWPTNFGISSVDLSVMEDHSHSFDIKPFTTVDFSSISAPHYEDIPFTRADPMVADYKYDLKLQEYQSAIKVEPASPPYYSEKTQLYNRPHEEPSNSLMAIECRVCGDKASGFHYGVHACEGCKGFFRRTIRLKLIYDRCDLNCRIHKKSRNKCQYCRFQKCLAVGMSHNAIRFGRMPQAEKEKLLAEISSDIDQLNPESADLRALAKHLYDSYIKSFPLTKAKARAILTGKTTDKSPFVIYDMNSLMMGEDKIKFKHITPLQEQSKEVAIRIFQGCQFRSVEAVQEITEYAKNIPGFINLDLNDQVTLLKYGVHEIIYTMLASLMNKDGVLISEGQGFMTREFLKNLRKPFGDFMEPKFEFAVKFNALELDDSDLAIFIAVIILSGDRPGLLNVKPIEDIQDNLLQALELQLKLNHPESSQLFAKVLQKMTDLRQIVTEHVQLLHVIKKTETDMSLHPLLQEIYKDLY
Put plainly: Agonist activity at PPARgamma in mouse 3T3-L1 cells assessed as induction of adipocyte differentiation at 0.3 to 3 uM after 15 days by Oil Red O staining-based assay. The format is cell-based. The conditions noted are these: 3t3-l1, 360 h.

The target in data set [7] is T3, Peroxisome proliferator-activated receptor gamma. Briefly: Agonist activity at PPARgamma in mouse 3T3-L1 cells assessed as increase in CD36 mRNA expression at 1 uM after 15 days by quantitative real-time PCR method. To be noted: 3t3-l1, 360 h. The data set is classed as cell-based. (In general: Real-time PCR tracks product formation cycle by cycle.)
Data set [8] in a line: Elimination half life in C57BL/6JRj mouse at 10 mg/kg, po by LC-MS/MS analysis. The data set is classed as ADME, organism-based. To be noted: in vivo, read-out: beta t1/2 (converted). In short, it runs like this: (§1)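 Four healthy wild-type male C57Bl6/J mice received a single oral dose of 10 mg/kg. Plasma concentrations were followed over time to give uptake, bioavailability and terminal half-life. Results are mean±SEM, n=4.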

The test system of data set [9] is Mus musculus. Put plainly: Activation of PPARgamma in C57BL/6JRj mouse assessed as up-regulation of CD36 expression at 10 mg/kg, po administered as single dose measured at 8 hrs post dose relative to untreated control. The data set is classed as functional, organism-based. In short, it runs like this:
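Healthy wild-type male C57BL6/J mice were dosed orally at 10 mg/kg or with vehicle. Hepatic transcription of the PPARγ target gene CD36 was assessed in liver against vehicle-treated animals. Mean±SEM, n(vehicle)=2, n(treated)=4.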

In data set [10] the test system is Mus musculus. Briefly: Anti-inflammatory activity in zymosan-induced paw edema C57BL/6N mouse model assessed as reduction in paw edema at 10 mg/kg, po via gavage pretreated for 30 mins followed by zymosan injection and measured after 8 hrs post zymosan injection by plethysmometry. The data set is classed as functional, organism-based. In short, it runs like this: (§2)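 Zymosan was injected intraplantar into one hindpaw of C57BL/6N mice. Test compound or vehicle was given orally at 10 mg/kg 30 min beforehand. Paw edema was measured by plethysmometry at 8 h and 24 h after zymosan, with the contralateral hindpaw as a control.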

Data set [11] has as its system Mus musculus. Put plainly: Anti-inflammatory activity in zymosan-induced paw edema C57BL/6N mouse model assessed as reduction in paw edema at 10 mg/kg, po via gavage pretreated for 30 mins followed by zymosan injection and measured after 24 hrs post zymosan injection by plethysmometry. The data set is classed as functional, organism-based. In short, it runs like this:
as §2

Data set [12] deals with Mus musculus. Briefly: Drug uptake in C57BL/6JRj mouse at 10 mg/kg, po by LC-MS/MS analysis. The data set is classed as ADME, organism-based. To be noted: in vivo. In short, it runs like this:
as §1

In data set [13] the target is T4, Peroxisome proliferator-activated receptor gamma (Mus musculus) (UniProt P37238).
T4 sequence (whole entry): T3 sequence (P37238 whole entry)
Briefly: Agonist activity at PPARgamma in mouse 3T3-L1 cells assessed as increase in CPT1A mRNA expression at 1 uM after 15 days by quantitative real-time PCR method. The format is cell-based.

Data set [14] concerns Mus musculus. Put plainly: Time at which plasma concentration stays above in-vitro EC50 for partial agonist activity at PPARgamma in C57BL/6JRj mouse at 10 mg/kg, po by LC-MS/MS analysis. The data set is classed as organism-based. The conditions noted are these: in vivo. In short, it runs like this: as §1
For data set [15], the system named is Mus musculus. Briefly: Time at which plasma concentration stays above in-vitro IC50 for sEH in C57BL/6JRj mouse at 10 mg/kg, po by LC-MS/MS analysis. To be noted: in vivo. The format is ADME, organism-based. In short, it runs like this:
as §1

Data set [16] deals with Mus musculus. Put plainly: Time at which plasma concentration stays above in-vitro pA2 for CysLT1 in C57BL/6JRj mouse at 10 mg/kg, po by LC-MS/MS analysis. The format is ADME, organism-based. The conditions noted are these: in vivo. In short, it runs like this:
as §1

Broadly, the solubility is the dissolved amount per volume that the medium holds. What is called logD is lipophilicity at a set pH, counting ionised and neutral species. With `COc1cc(C(=O)NS(=O)(=O)c2ccccc2)ccc1Cc1cn(C)c2ccc(NC(=O)NC3CCCCC3)cc12`, the Kb in data set [1] is 2 nM. In addition, the Activity entry in data set [2] is “Not Active”; with HepG2, “Non-Toxic”; in data set [6], “Not Active”; in data set [7], “Not Active”. For the same molecule, the solubility at 24 h in data set [3] was determined as 2.1 µg/mL (≈ 3.65 µM). The logD at 30 µM in data set [4] came to 1.7. For the same molecule, in data set [5], the remaining at 4 h, 10 µM was 65%. Also, in [8], the half-life was 1.9 h. Also, the outcome in the data set with Mus musculus [9] and in the data set with Mus musculus [11] was Active. Also, the result (in the data set on Mus musculus [10]; in [13]) was inactive. Further, the Drug uptake result in the data set on Mus musculus [12] was “Active”. Further, the Time in the data set with Mus musculus [14] was 4 h; with Mus musculus [15], 8 h; with Mus musculus [16], 8 h.

Values taken from ChEMBL document CHEMBL4251751 (J Med Chem, 2018).
